Measurements reported in ChEMBL document CHEMBL1955770, “Inhibition of S/G2 phase CDK4 reduces mitotic fidelity” (J Biol Chem, 2006).

Columns and labels:
[1] = target: Dual specificity protein kinase CLK4 (Homo sapiens) (UniProt Q9HAZ1); assay: Inhibition of CLK4 at 1 uM
[2] = target: Vascular endothelial growth factor receptor 2 (Homo sapiens) (UniProt P35968); assay: Inhibition of VEGFR2 at 1 uM
[3] = target: Mitogen-activated protein kinase 9 (Homo sapiens) (UniProt P45984); assay: Inhibition of JNK2 at 1 uM
[4] = target: Insulin-like growth factor 1 receptor (Homo sapiens, UniProt P08069); assay: Inhibition of IGF1R at 1 uM
[5] = target: Tyrosine-protein kinase Fes/Fps (Homo sapiens) (UniProt P07332); assay: Inhibition of FES at 1 uM
[6] = target: Tyrosine-protein kinase Lyn (Homo sapiens) (UniProt P07948); assay: Inhibition of LYN at 1 uM
[7] = target: Tyrosine-protein kinase Blk (Homo sapiens) (UniProt P51451); assay: Inhibition of BLK at 1 uM
Outline: (§1)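 Competition binding screen across a kinase panel with compound at 1 μM. Read-out is % competition. Kinases not hit at this concentration were scored '<50'. No Kd was determined for hits.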

[8] = target: Mitogen-activated protein kinase 14 (Homo sapiens) (UniProt Q16539); assay: Inhibition of p38-alpha at 1 uM
[9] = target: Tyrosine-protein kinase CSK (Homo sapiens) (UniProt P41240); assay: Inhibition of CSK at 1 uM
[10] = target: Receptor tyrosine-protein kinase erbB-4 (Homo sapiens) (UniProt Q15303); assay: Inhibition of ERBB4 at 1 uM
[11] = target: Tyrosine-protein kinase BTK (Homo sapiens) (UniProt Q06187); assay: Inhibition of BTK at 1 uM; outline: as §1
[12] = target: Tyrosine-protein kinase Yes (Homo sapiens) (UniProt P07947); assay: Inhibition of YES at 1 uM
[13] = target: Serine/threonine-protein kinase 3 (Homo sapiens) (UniProt Q13188); assay: Inhibition of STK3 at 1 uM
[14] = target: Tyrosine-protein kinase TXK (Homo sapiens) (UniProt P42681); assay: Inhibition of TXK at 1 uM
[15] = target: Ephrin type-A receptor 4 (Homo sapiens) (UniProt P54764); assay: Inhibition of EPHA4 at 1 uM
[16] = target: Casein kinase II subunit alpha (Homo sapiens) (UniProt P68400); assay: Inhibition of CSNK2A1 at 1 uM
[17] = target: Mitogen-activated protein kinase kinase kinase 4 (Homo sapiens) (UniProt Q9Y6R4); assay: Inhibition of MAP3K4 at 1 uM
[18] = target: Ribosomal protein S6 kinase alpha-5 (Homo sapiens) (UniProt O75582); assay: Inhibition of RPS6KA5 Kin.Dom.1 at 1 uM
[19] = target: MAP kinase-interacting serine/threonine-protein kinase 2 (Homo sapiens) (UniProt Q9HBH9); assay: Inhibition of MKNK2 at 1 uM
[20] = target: Calcium/calmodulin-dependent protein kinase type II subunit delta (Homo sapiens) (UniProt Q13557); assay: Inhibition of CAMK2D at 1 uM; outline: as §1
[21] = target: Serine/threonine-protein kinase PLK4 (Homo sapiens) (UniProt O00444); assay: Inhibition of PLK4 at 1 uM
[22] = target: Focal adhesion kinase 1 (Homo sapiens) (UniProt Q05397); assay: Inhibition of PTK2 at 1 uM
[23] = target: Tyrosine-protein kinase Fgr (Homo sapiens) (UniProt P09769); assay: Inhibition of FGR at 1 uM
[24] = target: RAF proto-oncogene serine/threonine-protein kinase (Homo sapiens) (UniProt P04049); assay: Inhibition of RAF1 at 1 uM
[25] = target: Ribosomal protein S6 kinase alpha-2 (Homo sapiens) (UniProt Q15349); assay: Inhibition of RPS6KA2 Kin.Dom. 1 at 1 uM
[26] = target: Calcium/calmodulin-dependent protein kinase type 1D (Homo sapiens) (UniProt Q8IU85); assay: Inhibition of CAMK1D at 1 uM; outline: as §1
[27] = target: Mitogen-activated protein kinase 12 (Homo sapiens) (UniProt P53778); assay: Inhibition of p38-gamma at 1 uM
[28] = target: Serine/threonine-protein kinase 36 (Homo sapiens) (UniProt Q9NRP7); assay: Inhibition of STK36 at 1 uM
[29] = target: Proto-oncogene tyrosine-protein kinase ROS (Homo sapiens) (UniProt P08922); assay: Inhibition of ROS1 at 1 uM
[30] = target: Cyclin-G-associated kinase (Homo sapiens) (UniProt O14976); assay: Inhibition of GAK at 1 uM
Insulin receptor = Insulin receptor (Homo sapiens, UniProt P06213); assay: Inhibition of INSR at 1 uM
[31] = target: Mitogen-activated protein kinase kinase kinase kinase 5 (Homo sapiens) (UniProt Q9Y4K4); assay: Inhibition of MAP4K5 at 1 uM
[32] = target: Serine/threonine-protein kinase 17B (Homo sapiens) (UniProt O94768); assay: Inhibition of STK17B at 1 uM
[33] = target: Serine/threonine-protein kinase 17A (Homo sapiens) (UniProt Q9UEE5); assay: Inhibition of STK17A at 1 uM
[34] = target: Calcium/calmodulin-dependent protein kinase kinase 2 (Homo sapiens) (UniProt Q96RR4); assay: Inhibition of CAMKK2 at 1 uM
[35] = target: Proto-oncogene tyrosine-protein kinase Src (Homo sapiens, UniProt P12931); assay: Inhibition of SRC at 1 uM
[36] = target: Tyrosine-protein kinase JAK2 (Homo sapiens) (UniProt O60674); assay: Inhibition of JAK2(Kin.Dom.2) at 1 uM
[37] = target: Tyrosine-protein kinase SYK (Homo sapiens) (UniProt P43405); assay: Inhibition of SYK at 1 uM
[38] = target: 5'-AMP-activated protein kinase catalytic subunit alpha-1 (Homo sapiens) (UniProt Q13131); assay: Inhibition of AMPK-alpha1 at 1 uM; outline: as §1
[39] = target: STE20-like serine/threonine-protein kinase (Homo sapiens) (UniProt Q9H2G2); assay: Inhibition of SLK at 1 uM
[40] = target: Calcium/calmodulin-dependent protein kinase type 1 (Homo sapiens) (UniProt Q14012); assay: Inhibition of CAMK1 at 1 uM; outline: as §1
[41] = target: Receptor tyrosine-protein kinase erbB-2 (Homo sapiens) (UniProt P04626); assay: Inhibition of ERBB2 at 1 uM
[42] = target: Serine/threonine-protein kinase PAK 1 (Homo sapiens) (UniProt Q13153); assay: Inhibition of PAK1 at 1 uM
[43] = target: Aurora kinase C (Homo sapiens) (UniProt Q9UQB9); assay: Inhibition of AURKC at 1 uM; outline: as §1
[44] = target: Fibroblast growth factor receptor 3 (Homo sapiens) (UniProt P22607); assay: Inhibition of FGFR3 at 1 uM
[45] = target: Calcium/calmodulin-dependent protein kinase type 1G (Homo sapiens) (UniProt Q96NX5); assay: Inhibition of CAMK1G at 1 uM; outline: as §1
[46] = target: High affinity nerve growth factor receptor (Homo sapiens) (UniProt P04629); assay: Inhibition of TRKA at 1 uM

Chain of Mitogen-activated protein kinase kinase kinase 4 (Homo sapiens) (Q9Y6R4 whole entry): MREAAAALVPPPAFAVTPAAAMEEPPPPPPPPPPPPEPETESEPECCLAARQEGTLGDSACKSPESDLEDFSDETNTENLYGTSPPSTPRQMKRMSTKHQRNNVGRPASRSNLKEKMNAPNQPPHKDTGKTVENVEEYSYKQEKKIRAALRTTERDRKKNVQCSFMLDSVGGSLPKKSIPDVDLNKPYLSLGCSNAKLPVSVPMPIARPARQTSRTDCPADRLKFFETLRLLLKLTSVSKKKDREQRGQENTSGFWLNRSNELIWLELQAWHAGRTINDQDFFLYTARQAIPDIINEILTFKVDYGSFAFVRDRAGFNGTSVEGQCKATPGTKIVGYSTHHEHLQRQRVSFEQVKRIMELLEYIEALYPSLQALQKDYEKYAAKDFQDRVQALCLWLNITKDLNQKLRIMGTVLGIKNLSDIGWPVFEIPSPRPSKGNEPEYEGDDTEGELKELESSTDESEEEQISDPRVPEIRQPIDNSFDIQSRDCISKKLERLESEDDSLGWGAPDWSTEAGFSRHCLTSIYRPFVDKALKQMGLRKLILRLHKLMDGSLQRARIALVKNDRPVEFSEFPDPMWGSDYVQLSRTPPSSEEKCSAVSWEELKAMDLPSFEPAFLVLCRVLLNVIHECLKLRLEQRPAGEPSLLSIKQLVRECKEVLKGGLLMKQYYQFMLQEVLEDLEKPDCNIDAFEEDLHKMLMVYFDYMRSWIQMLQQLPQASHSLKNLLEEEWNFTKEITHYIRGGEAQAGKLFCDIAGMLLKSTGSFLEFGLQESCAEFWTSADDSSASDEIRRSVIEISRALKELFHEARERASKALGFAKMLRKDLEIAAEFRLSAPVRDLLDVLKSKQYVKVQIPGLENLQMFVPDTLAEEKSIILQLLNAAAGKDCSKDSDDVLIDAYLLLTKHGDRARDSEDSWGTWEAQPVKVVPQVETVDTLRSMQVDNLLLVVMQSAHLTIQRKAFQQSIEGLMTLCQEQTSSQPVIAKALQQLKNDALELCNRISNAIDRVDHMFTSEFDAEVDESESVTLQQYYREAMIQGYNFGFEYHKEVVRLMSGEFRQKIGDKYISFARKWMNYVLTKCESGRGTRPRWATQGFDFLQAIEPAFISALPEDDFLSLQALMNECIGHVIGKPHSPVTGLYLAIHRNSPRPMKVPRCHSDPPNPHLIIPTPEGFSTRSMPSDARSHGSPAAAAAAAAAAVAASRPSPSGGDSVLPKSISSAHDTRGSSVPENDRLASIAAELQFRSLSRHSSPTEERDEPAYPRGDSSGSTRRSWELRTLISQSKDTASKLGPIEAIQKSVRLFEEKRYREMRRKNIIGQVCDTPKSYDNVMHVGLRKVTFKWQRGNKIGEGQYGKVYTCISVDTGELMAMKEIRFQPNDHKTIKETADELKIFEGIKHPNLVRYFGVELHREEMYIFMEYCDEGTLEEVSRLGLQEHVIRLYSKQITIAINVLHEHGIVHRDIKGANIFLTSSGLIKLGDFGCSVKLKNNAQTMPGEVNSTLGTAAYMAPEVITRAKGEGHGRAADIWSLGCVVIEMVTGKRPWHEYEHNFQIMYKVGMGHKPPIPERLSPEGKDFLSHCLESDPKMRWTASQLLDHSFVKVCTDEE
Chain of Mitogen-activated protein kinase 14 (Homo sapiens) (Q16539 whole entry): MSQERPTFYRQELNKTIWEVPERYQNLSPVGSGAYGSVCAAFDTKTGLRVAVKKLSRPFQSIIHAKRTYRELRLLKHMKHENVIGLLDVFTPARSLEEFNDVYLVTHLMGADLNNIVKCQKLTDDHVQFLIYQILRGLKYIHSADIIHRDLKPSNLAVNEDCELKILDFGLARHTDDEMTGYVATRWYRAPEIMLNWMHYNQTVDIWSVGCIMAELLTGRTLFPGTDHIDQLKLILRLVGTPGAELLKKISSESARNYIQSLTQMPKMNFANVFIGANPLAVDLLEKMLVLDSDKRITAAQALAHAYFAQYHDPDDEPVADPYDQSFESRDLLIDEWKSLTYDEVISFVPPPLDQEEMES
Chain of Tyrosine-protein kinase Blk (Homo sapiens) (P51451 2-505 limits assumed): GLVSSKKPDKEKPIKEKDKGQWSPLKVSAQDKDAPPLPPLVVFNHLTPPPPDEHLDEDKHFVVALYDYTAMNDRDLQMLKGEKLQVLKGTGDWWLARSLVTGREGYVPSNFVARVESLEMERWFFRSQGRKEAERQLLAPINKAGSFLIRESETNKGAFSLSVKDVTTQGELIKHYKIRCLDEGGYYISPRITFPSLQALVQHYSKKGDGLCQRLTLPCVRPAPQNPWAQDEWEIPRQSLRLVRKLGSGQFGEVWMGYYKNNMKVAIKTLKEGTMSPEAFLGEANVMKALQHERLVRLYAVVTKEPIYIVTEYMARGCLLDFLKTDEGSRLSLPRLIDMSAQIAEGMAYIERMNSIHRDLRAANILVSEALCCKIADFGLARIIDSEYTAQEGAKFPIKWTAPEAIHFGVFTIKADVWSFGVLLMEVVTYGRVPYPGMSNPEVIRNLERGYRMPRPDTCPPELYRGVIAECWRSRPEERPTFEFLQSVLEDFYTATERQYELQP
Chain of Receptor tyrosine-protein kinase erbB-2 (Homo sapiens) (P04626 whole entry): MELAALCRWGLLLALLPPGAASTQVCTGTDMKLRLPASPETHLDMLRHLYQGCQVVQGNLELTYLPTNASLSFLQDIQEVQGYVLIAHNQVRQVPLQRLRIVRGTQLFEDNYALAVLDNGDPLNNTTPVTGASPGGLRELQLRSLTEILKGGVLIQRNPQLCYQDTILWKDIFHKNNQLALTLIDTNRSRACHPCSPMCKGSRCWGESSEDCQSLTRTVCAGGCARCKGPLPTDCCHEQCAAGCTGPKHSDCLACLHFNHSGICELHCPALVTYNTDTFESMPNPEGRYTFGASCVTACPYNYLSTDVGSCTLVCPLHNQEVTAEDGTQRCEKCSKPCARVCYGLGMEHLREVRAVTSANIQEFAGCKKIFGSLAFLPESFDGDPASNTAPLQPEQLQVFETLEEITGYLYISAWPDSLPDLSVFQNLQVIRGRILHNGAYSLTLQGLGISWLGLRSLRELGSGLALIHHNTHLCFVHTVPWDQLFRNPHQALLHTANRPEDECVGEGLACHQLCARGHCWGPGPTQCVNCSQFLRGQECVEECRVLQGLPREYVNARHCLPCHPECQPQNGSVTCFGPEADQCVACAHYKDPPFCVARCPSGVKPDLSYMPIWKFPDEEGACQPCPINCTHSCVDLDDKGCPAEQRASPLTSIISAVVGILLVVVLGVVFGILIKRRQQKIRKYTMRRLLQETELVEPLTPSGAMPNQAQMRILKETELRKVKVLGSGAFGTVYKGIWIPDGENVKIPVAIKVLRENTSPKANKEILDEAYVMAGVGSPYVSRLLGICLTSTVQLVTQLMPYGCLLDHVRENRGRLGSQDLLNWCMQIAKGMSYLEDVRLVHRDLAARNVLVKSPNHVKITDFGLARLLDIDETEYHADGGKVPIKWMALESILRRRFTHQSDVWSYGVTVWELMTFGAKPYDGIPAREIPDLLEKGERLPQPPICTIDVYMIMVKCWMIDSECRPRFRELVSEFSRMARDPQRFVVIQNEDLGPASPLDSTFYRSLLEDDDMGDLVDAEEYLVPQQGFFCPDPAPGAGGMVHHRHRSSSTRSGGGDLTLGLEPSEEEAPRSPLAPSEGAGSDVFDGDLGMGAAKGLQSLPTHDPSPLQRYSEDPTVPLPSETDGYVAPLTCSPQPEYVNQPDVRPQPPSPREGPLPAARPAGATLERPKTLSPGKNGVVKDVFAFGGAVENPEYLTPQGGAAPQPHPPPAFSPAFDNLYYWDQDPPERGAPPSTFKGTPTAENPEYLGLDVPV
Chain of Calcium/calmodulin-dependent protein kinase type 1 (Homo sapiens) (Q14012 whole entry, looked up): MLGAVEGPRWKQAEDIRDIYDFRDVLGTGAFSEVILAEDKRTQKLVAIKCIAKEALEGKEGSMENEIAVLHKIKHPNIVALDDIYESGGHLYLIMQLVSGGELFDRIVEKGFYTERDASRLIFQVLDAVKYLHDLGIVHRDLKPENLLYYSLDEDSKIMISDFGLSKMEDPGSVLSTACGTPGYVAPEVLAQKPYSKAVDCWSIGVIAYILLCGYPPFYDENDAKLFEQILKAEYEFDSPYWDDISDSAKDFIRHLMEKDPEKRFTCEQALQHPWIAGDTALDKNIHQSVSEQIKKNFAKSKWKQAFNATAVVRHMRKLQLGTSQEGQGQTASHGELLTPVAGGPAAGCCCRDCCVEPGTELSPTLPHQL
Chain of Tyrosine-protein kinase BTK (Homo sapiens) (Q06187 whole entry): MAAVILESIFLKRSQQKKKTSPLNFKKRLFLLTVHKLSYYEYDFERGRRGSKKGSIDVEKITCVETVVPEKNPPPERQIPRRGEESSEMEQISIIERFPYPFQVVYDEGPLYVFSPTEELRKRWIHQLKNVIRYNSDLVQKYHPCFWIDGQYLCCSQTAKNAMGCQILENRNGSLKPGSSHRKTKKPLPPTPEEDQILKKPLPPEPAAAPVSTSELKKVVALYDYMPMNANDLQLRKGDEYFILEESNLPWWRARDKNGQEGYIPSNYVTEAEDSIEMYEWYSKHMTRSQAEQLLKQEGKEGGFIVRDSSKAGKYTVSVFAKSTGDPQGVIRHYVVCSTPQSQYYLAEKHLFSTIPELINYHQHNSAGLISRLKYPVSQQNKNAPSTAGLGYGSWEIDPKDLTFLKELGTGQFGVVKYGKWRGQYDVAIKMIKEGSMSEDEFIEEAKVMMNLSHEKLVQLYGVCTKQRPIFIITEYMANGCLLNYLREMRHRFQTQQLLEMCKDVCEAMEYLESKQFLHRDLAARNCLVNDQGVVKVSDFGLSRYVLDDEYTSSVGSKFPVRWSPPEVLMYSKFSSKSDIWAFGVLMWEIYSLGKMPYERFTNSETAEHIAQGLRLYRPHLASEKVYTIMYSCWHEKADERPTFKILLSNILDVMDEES
Chain of Aurora kinase C (Homo sapiens) (Q9UQB9 whole entry): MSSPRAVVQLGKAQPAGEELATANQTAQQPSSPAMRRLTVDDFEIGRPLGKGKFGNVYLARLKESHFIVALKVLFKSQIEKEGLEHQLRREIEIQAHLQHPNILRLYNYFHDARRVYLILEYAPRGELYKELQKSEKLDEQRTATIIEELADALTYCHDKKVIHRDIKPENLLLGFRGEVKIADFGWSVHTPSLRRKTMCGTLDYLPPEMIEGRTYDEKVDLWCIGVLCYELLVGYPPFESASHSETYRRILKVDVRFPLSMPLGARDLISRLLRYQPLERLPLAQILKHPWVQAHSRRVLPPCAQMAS

In the case of `CN1CCN(c2ccc(Nc3nc(N)c(C(=O)c4ccc5c(c4)OCCO5)s3)cc2)CC1`, the inhibition [1] was 97%, the inhibition [2] was < 50% and the inhibition [3] was < 50%. The inhibition [4] was < 50%, the inhibition [5] was < 50% and the inhibition [6] was < 50%. The inhibition [7] was < 50%, the inhibition [8] was < 50% and the inhibition [9] was < 50%. For the same compound, the inhibition [10] was < 50%, the inhibition [11] was < 50% and the inhibition [12] was < 50%. The inhibition [13] was < 50%, the inhibition [14] was < 50% and the inhibition [15] was < 50%. The inhibition [16] was < 50%, the inhibition [17] was < 50% and the inhibition [18] was < 50%. The inhibition [19] was < 50%, the inhibition [20] was < 50% and the inhibition [21] was < 50%. The inhibition [22] was < 50%, the inhibition [23] was < 50% and the inhibition [24] was < 50%. The inhibition [25] was < 50%, the inhibition [26] was < 50% and the inhibition [27] was < 50%. For the same compound, the inhibition [28] was 86%, the inhibition [29] was < 50% and the inhibition [30] was 100%. The inhibition (Insulin receptor) was < 50%, the inhibition [31] was < 50% and the inhibition [32] was < 50%. The inhibition [33] was 89%, the inhibition [34] was < 50% and the inhibition [35] was < 50%. For the same compound, the inhibition [36] was < 50%, the inhibition [37] was < 50% and the inhibition [38] was < 50%. For the same compound, the inhibition [39] was 99%, the inhibition [40] was < 50% and the inhibition [41] was < 50%. The inhibition [42] was < 50%, the inhibition [43] was < 50% and the inhibition [44] was < 50%. The inhibition [45] was < 50% and the inhibition [46] was < 50%.
